Bioassay records as filed in PubChem.
Rows were chosen to be rich in hits. Some 3.1% of all compounds tested hit in one or more screens of this group.
CHO parental Ca: ATP-evoked calcium signal inhibitors, parental CHO, primary screen, counter-screen for OX1R antagonist project, cell-based, fluorescence, Fluo-8 calcium dye; parental CHO-K1, ATP-induced calcium, Fluo-8 fluorescence; inhibition, % at 5.6 µM; 330,000 tested, 0.63% active;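 active = inhibition above that plate's mean sample inhibition plus 3 SD, cut at about 26% in these data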
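Material – parental CHO cells · Reagent – ATP stimulus · Compound – single nominal dose of 5.6 µM per compound · Detection – Fluo-8 fluorescence · Read-out basis – percent inhibition of calcium signal · Controls – ATP-challenged DMSO wells low, unchallenged DMSO wells high · Repeats – no replicates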
GalR3 antag: GalR3 antagonists in HEK293 cells, primary screen, cell-based, fluorescence readout | HEK293 GalR3-CNG cAMP membrane potential fluorescence; galR3 body fused to GalR1 C-terminus | inhibition, % at 3 µM | 360,000 tested, 0.44% active;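 active = inhibition above the screen-wide average plus 3 SD, cut at about 13% in these data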;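 note: forskolin and galanin both at EC90 stimulate the cells; cAMP rise reported by CNG channel membrane potential dye signal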
Target sequence (O60755 1-299 limits assumed): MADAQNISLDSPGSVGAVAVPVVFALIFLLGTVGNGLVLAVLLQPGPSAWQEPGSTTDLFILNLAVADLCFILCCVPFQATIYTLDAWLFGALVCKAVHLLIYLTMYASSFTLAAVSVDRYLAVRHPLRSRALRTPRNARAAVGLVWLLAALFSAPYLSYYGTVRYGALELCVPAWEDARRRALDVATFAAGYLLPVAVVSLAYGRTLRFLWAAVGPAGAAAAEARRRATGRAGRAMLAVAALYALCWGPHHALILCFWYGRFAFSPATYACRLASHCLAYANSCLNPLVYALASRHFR
GPR7 antag: GPR7 receptor antagonists, primary screen, cell-based, fluorescence, single concentration | GPR7-expressing cells, fluorescence antagonist assay | inhibition, % at 4.4 µM | 290,000 tested, 1.1% active | AID 1861, 2009; in the data active = inhibition above about 16%, passing the limit was not always enough;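 note: cells stimulated with the agonist NPW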
OX1R antag-1: antagonists of human orexin 1 receptor (OX1R). Orexin/Hypocretin receptor type 1 (Homo sapiens), O43613. OX1R-expressing cells, FRET antagonist read-out. inhibition, % at 6.6 µM. 330,000 tested, 1.8% active. AID 485270, 2010; in the data active = inhibition mostly above about 38%, no sharp cut-off; inactive = mostly below about 40%
Target sequence (O43613 whole entry, looked up): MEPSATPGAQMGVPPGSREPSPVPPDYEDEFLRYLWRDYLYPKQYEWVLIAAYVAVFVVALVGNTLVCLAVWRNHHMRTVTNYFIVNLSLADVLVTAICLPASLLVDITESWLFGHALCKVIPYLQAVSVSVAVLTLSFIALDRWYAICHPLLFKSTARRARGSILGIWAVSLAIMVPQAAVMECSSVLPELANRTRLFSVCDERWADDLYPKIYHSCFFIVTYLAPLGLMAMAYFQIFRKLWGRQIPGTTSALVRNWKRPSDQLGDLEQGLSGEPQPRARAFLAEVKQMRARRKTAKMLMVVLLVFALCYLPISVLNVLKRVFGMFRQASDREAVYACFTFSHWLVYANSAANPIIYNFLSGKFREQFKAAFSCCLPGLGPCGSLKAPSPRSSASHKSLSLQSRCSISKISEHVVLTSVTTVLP
OX1R antag-2: OX1R (HCRTR1) antagonists, primary screen, fluorescence, CHO/OX1R cells, Fluo-8 calcium, orexin A | Orexin/Hypocretin receptor type 1 (Homo sapiens), O43613 | Fluo-8 calcium fluorescence | 330,000 tested, 0.43% active | inhibition, % at 5 µM;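 active = inhibition above its plate's threshold, mean inhibition of all tested compounds on the plate plus 3 SD, cut at about 37% in these data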
Of the large screens only hits and unclear results are named; the others gave an inactive call.

CC1CCC(NC(=O)COC(=O)CSc2ccc(C(N)=O)cc2[N+](=O)[O-])CC1 (stereo not given)	none (no result: GPR7 antag)
COc1ccc(NC(=O)c2ccc([N+](=O)[O-])o2)cc1	OX1R antag-1 49
S=c1[nH]nc2sc3ccccc3n12	none (no result: CHO parental Ca, GPR7 antag, OX1R antag-1, OX1R antag-2)
O=C1c2ccccc2-c2onc3c(N4CCN(CCO)CC4)cc(N4CCN(C(=O)c5ccco5)CC4)c1c23	none
O=C(O)CCCNc1cc(N2CCC3(CC2)OCCO3)c2noc3c2c1C(=O)c1ccccc1-3	OX1R antag-1 65.0 (no result: GalR3 antag)
CC(C)C1C(C#N)=C(N)SC(N)=C1C#N	none
CCn1c(SCC(=O)Nc2ccc3c(c2)OCCO3)nnc1-c1c[nH]c2ccccc12	OX1R antag-1 38.3 (no result: GalR3 antag)
COc1cc(CNc2ccc3[nH]c(=O)[nH]c3c2)ccc1OCC(=O)NC(C)(C)C	CHO parental Ca 98.8
CCCCN(CC)S(=O)(=O)c1ccc(C(=O)N(CCCN(C)C)c2nc3cc(C)cc(C)c3s2)cc1	GPR7 antag 22.9
O=C(CCN1C(=O)S/C(=C\c2ccccc2)C1=O)N1CCOCC1	OX1R antag-1 56
COc1ccc(CCNC(=O)Cc2ccc([N+](=O)[O-])cc2)cc1OC	none
CC(C)C(=O)N[C@@H]1c2ccccc2CC[C@@H]1O	none (no result: GPR7 antag)
Clc1ccc(-c2nnc(CNC3CC3)o2)cc1	none
CCC1C(c2ccccc2)=CCC(C(=O)O)C1C (stereo not given)	none (no result: CHO parental Ca, GPR7 antag, OX1R antag-1, OX1R antag-2)
FC(F)(F)c1cc(-c2cccs2)nc2ncnn12	OX1R antag-1 62
C/C(=N\OCC(=O)OCC(=O)N(C)c1ccccc1)c1ccc2c(c1)OCO2	none (no result: GPR7 antag)
O=C(C[n+]1ccc(-c2nnc3n2CCC3)cc1)c1ccc(Cl)c(Cl)c1	none
CN(Cc1ccccc1)C(=O)CN1C(=O)c2ccc([N+](=O)[O-])cc2C1=O	OX1R antag-1 69.7
Cn1c(=O)c2c(c3ccccc31)OC(C)(C)C=C2	none (no result: CHO parental Ca, GPR7 antag, OX1R antag-1, OX1R antag-2)
CCCOc1ccc(C(=O)NNC(=S)NC(=O)c2ccco2)cc1	CHO parental Ca 70, OX1R antag-2 86
C=CCn1c(SCC(=O)Nc2cc(C)on2)nc2c([nH]c3ccccc32)c1=O	none
O=C(NCCCn1ccnc1)c1cc2cc([N+](=O)[O-])ccc2oc1=O	OX1R antag-1 69
CCCOc1ccc(OC(=O)c2ccc(Br)o2)cc1	CHO parental Ca 56, OX1R antag-2 67
Cc1onc(-c2ccccc2)c1C(=O)NC(C)CCc1ccccc1 (stereo not given)	none
Cn1c(SCC(=O)N2CCOCC2)nnc1-c1ccncc1	none
O=C(Nc1ccccc1)N1CCN(c2nc(-c3ccccc3)ns2)CC1	none
Cc1ccc(-c2cc3c(nn2)-c2ccccc2C3=O)cc1	OX1R antag-1 44
C=CCn1c(NC(=O)c2ccccc2Cl)c(C#N)c2nc3ccccc3nc21	OX1R antag-1 69
O=C1c2[nH]nc(-c3ccccc3)c2C(c2ccc(F)cc2)N1Cc1ccccc1 (stereo not given)	none (no result: CHO parental Ca, GPR7 antag, OX1R antag-1, OX1R antag-2)
O=C(CCc1c[nH]c2ccccc12)Nc1ccc(Nc2cccnc2)c(Br)c1	none (no result: CHO parental Ca, GPR7 antag, OX1R antag-1, OX1R antag-2)
O=C(NCc1n[nH]c(=S)n1-c1cccc(C(F)(F)F)c1)c1ccc(S(=O)(=O)N2CCCC2)cc1	OX1R antag-1 50.1
Cc1noc(C)c1S(=O)(=O)Nc1ccc(C(=O)N2CCN(c3ccc(Cl)cc3)CC2)cc1	CHO parental Ca 36.2, OX1R antag-2 48.5
O=c1[nH]c(NCCO)nc2c1C1(CCCCC1)Cc1ccccc1-2	CHO parental Ca 81
O=C(NCCCN1CCCC1)c1ccc2c(c1)N(Cc1ccccc1)CCS2	none
O=C(Nc1ccc(-c2nc3ccccc3[nH]2)cc1)c1ccc2c(c1)OCO2	none
O=C(O)c1cccc(Nc2ccncc2[N+](=O)[O-])c1	OX1R antag-1 38.5
NC(=O)C1CCN(C(=O)CCNS(=O)(=O)c2ccccc2F)CC1	none (no result: GPR7 antag)
COc1cc(CNC(C)(C)CO)cc(Br)c1OCc1ccc(Cl)cc1	GPR7 antag 37
CCCN1CCC(=NNc2ccc(S(=O)(=O)N3CCOCC3)cc2[N+](=O)[O-])CC1	OX1R antag-1 71.2
COc1ccccc1CCNC(=O)Cn1ccc2cc(S(=O)(=O)N3CCCC3)ccc21	OX1R antag-1 55.5
O=C(CSc1ncccn1)N/N=C/c1cccc([N+](=O)[O-])c1	OX1R antag-1 72
O=C(O)C1CSCN1S(=O)(=O)c1cccc2nsnc12 (stereo not given)	OX1R antag-1 41 (no result: GPR7 antag)
COc1ccc(C(=O)c2nccc3cc(OC)c(OC)cc23)cc1OC	OX1R antag-1 69 (no result: GalR3 antag, GPR7 antag)
COC(=O)C(NC(=O)c1ccc(F)cc1)(Nc1nc(C)cs1)C(F)(F)F (stereo not given)	GPR7 antag 17
COc1ccc(CCNC(=O)c2ccccc2C(=O)NCCc2ccc(OC)c(OC)c2)cc1OC	OX1R antag-1 49.8 (no result: GPR7 antag)
Cc1cc(NC(=O)c2ccccc2NS(=O)(=O)c2c(C)c(C)cc(C)c2C)no1	none
O=[N+]([O-])c1ccc(-c2nnc(CNC3CCCC3)o2)cc1	OX1R antag-1 63
O=[N+]([O-])c1cc(-c2ncccn2)c([N+](=O)[O-])s1	OX1R antag-1 63.9
CC1(C)CC(=O)C=C(c2cccc3c2oc2ccccc23)C1	none (no result: GPR7 antag)
O=C(CCN1C(=O)c2ccc([N+](=O)[O-])cc2C1=O)Nc1cccc(O)c1	OX1R antag-1 45.6
COc1cccc(CN(C)C(=O)c2cc(COc3c(F)cccc3F)on2)c1	none
CN1C(=O)C2(OCCCO2)c2ccccc21	none
CCS(=O)c1ccccc1C(=O)OCC(=O)Nc1ccc2ccccc2c1 (stereo not given)	CHO parental Ca 38.8 (no result: GPR7 antag)
O=C(N[C@@H](Cc1cccnc1)C(=O)N1CCC[C@H]1C(=O)NC1CCCC1)c1ccc(Cl)c(Cl)c1	none (no result: CHO parental Ca, GPR7 antag, OX1R antag-1, OX1R antag-2)
O=C(O)c1cccc2c1C(=O)c1ccc(Cl)cc1S2(=O)=O	OX1R antag-1 39 (no result: GPR7 antag)
